We go through 15 compounds from ChEMBL document CHEMBL4043129, “Design, synthesis and bioactivities of Celecoxib analogues or derivatives” (Bioorg Med Chem, 2017).

As a reminder, the IC50 is the point on the concentration scale where inhibition reaches its midpoint. As a reminder, the inhibition in vivo is the relative decrease from the control value, in per cent. Higher therefore signals a response far below the control. By pKa is commonly meant the pH at which an ionisable group is half protonated. What is called logP is the decadic logarithm of the partition coefficient of the neutral form, usually between octanol and water.

Data set [1] has as its target T1, Prostaglandin G/H synthase 1 (Rattus norvegicus, UniProt Q63921).
T1 sequence (Q63921 whole entry): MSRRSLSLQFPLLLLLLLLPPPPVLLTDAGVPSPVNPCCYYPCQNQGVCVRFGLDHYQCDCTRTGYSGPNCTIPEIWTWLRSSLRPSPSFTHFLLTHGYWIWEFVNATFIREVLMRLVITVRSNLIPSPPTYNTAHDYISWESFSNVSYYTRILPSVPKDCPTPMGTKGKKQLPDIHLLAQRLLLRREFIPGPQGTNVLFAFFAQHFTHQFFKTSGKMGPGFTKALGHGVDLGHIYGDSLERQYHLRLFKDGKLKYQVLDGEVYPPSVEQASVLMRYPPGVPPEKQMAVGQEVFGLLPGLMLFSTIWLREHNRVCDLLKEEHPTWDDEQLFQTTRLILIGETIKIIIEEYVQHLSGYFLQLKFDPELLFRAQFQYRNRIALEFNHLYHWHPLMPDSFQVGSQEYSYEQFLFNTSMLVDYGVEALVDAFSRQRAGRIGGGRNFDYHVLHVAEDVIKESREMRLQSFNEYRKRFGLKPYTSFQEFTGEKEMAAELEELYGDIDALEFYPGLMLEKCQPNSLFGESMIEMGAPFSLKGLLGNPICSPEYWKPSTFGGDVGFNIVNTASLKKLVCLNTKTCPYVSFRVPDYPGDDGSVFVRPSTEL
In words: Inhibition of COX-1 in rat peritoneal macrophages assessed as reduction in [125I]-6-Keto-PGF1alpha production using arachidonic acid as substrate pretreated for 30 mins followed by substrate addition measured after 30 mins. In a few lines:
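Rat peritoneal macrophages were elicited with 5 mL 0.5% gelatin i.p. and harvested after 5 h. Cells were washed, seeded at 1.0 × 10^6/mL and adhered 24 h at 37 °C, 5% CO2, then kept 24 h in 0.5% FCS RPMI-1640. Compounds at several concentrations were added for 30 min, then arachidonic acid for 30 min. 125I-6-keto-PGF1α was read by kit, and IC50 was taken as the concentration halving radioactivity.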

Data set [2] deals with Rattus norvegicus. In words: In-vivo inhibition of COX2 in rat at 20 mg/kg measured after 60 mins. The format is functional. The settings on record: 1 h.
The subject of data set [3] is Rattus norvegicus. Nature of the data set: Anti-inflammatory activity in rat assessed as reduction in PGE2 release at 20 mg/kg measured after 2 hrs. In kind it is functional, organism-based.
Data set [4] deals with Rattus norvegicus. In words: In-vivo inhibition of COX2 in rat at 20 mg/kg measured after 120 mins. The format is functional. The settings on record: 2 h.
Data set [5] relates to Rattus norvegicus. In words: In-vivo inhibition of COX2 in rat at 20 mg/kg measured after 20 mins. The format is functional.
Data set [6] can be described thus: Dissociation constant, pKa of the compound. In kind it is physicochemical.
Data set [7] deals with Rattus norvegicus. In words: In-vivo inhibition of COX2 in rat at 20 mg/kg measured after 90 mins. The settings on record: 1.5 h. In kind it is functional.
Data set [8] in a line: Selectivity index, ratio of IC50 for COX1 in rat peritoneal macrophages to IC50 for COX2 in rat peritoneal macrophages. A digest of the protocol: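 Both IC50s come from gelatin-elicited rat peritoneal macrophages given 0.5% FCS RPMI-1640 for 24 h, then compound for 30 min and arachidonic acid for 30 min. COX-1 was read as 125I-6-keto-PGF1α. For COX-2, cells first had 10% FCS for 1 h, a PBS rinse and […] LPS for 8 h, and supernatant PGE2 was read. Each IC50 is the concentration halving radioactivity.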

The target of data set [9] is T2, Prostaglandin G/H synthase 2 (Rattus norvegicus, UniProt P35355).
T2 sequence (P35355 whole entry): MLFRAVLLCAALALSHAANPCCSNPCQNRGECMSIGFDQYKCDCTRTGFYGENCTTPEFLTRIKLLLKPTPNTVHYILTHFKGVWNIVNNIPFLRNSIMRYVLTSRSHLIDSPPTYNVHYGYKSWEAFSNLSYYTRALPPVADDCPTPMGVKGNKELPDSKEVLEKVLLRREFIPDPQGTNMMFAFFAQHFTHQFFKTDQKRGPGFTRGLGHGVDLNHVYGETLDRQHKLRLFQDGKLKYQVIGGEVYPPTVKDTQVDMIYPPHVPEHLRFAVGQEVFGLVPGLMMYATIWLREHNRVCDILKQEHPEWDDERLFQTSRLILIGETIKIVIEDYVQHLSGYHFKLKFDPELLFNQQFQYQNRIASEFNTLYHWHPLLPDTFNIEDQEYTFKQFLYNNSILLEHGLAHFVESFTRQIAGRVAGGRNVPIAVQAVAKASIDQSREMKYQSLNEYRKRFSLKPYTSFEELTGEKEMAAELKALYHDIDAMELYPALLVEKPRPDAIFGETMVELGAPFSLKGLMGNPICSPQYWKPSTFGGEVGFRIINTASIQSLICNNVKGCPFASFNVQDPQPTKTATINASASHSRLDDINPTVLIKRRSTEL
Nature of the data set: Inhibition of COX-2 in rat peritoneal macrophages assessed as reduction in PGE2 production using radiolabelled-arachidonic acid as substrate pretreated for 30 mins followed by substrate addition measured after 30 mins.

The subject of data set [10] is Rattus norvegicus. Nature of the data set: In-vivo inhibition of COX2 in rat at 20 mg/kg measured after 40 mins. In kind it is functional.
Data set [11] can be described thus: Lipid/water partition coefficient, log P of the compound. The format is physicochemical.

Each structure is given as a SMILES string. Active and inactive are the calls of the source. The calls are words filed in the database; no cut-off is given here.

Regarding `CN1C=CN(C2SC(C(F)(F)F)=CN2c2ccc(S(N)(=O)=O)cc2)C=C1` (stereo not given), the IC50 in data set [1] was 52.4 µM; in data set [9] it was 0.0793 µM. The inhibition in vivo at 20 mg/kg in the data set on Rattus norvegicus [2] turned out to be 86.1%; in the data set with Rattus norvegicus [4], 98%; with Rattus norvegicus [5], 42.5%; in the data set on Rattus norvegicus [7], 97.3%; in the data set on Rattus norvegicus [10] it was 63.1%. The result in the data set with Rattus norvegicus [3] was Active. This compound registered a pKa in data set [6] of 7.5. Further, in data set [8], the “Ratio IC50” value came out at 660.3. The compound also gave a lipophilicity (logP) in data set [11] of 2.38.
Regarding `CN1C=CN(C2OC(C(F)(F)F)=CN2c2ccc(S(N)(=O)=O)cc2)C=C1` (stereo not given), the IC50 in [1] is 55.6 µM; in data set [9], 1.27 µM. Besides, the pKa in data set [6] turned out to be 7.18. Further, in data set [8], the “Ratio IC50” value came to 43.8. For the same compound, the log partition coefficient (logP) in data set [11] worked out at 1.68.
The matching figures for `CC1=CN(c2ccc(S(N)(=O)=O)cc2)C(C2C=CN(C)C=C2)S1` (stereo not given): 56.9 µM, 1.53 µM, 7.39, 37.1 and 2.12.
`CN1C=CN(C2OC(C(Cl)(Cl)Cl)=CN2c2ccc(S(N)(=O)=O)cc2)C=C1` (stereo not given): the IC50 in [1] is 53.4 µM; in [9], 0.099 µM. Further, the inhibition in vivo at 20 mg/kg in the data set on Rattus norvegicus [2] worked out at 85.9%; in the data set on Rattus norvegicus [4] it was 97.9%; with Rattus norvegicus [5] it was 40.6%; in the data set on Rattus norvegicus [7], 95.4%; in the data set on Rattus norvegicus [10] it was 60.9%. Also, in the data set with Rattus norvegicus [3], the outcome was Active. In addition, in [6], the pKa came to 7.55. The “Ratio IC50” value in data set [8] is given as 539.3. Moreover, the logP in data set [11] was determined as 2.41.
On to `CC1=CN(c2ccc(S(N)(=O)=O)cc2)C(C2C=CN(C)C=C2)N1` (stereo not given), for which the result with Rattus norvegicus [3] was Active.
Turning to `CC1=CN(c2ccc(S(N)(=O)=O)cc2)C(N2C=CN(C)C=C2)O1` (stereo not given), the IC50 in data set [1] was determined as 98.5 µM; in data set [9] it was 20.1 µM. For the same compound, in data set [6], the pKa is 7.01. Further, the “Ratio IC50” value in data set [8] turned out to be 4.9. In addition, the log partition coefficient (logP) in data set [11] is 1.04.
For `CN1C=CN(C2NC(C(F)(F)F)=CN2c2ccc(S(N)(=O)=O)cc2)C=C1` (stereo not given), in the data set on Rattus norvegicus [3], the outcome was Active.
In the case of `CC1=CN(c2ccc(S(N)(=O)=O)cc2)C(N2C=CN(C)C=C2)S1` (stereo not given), the figures for the concentration for half-maximal inhibition (IC50) in data set [1] and in data set [9] were 76.9 µM and 16.4 µM, respectively. In data set [6], the pKa is 7.2. Also, the “Ratio IC50” value in data set [8] is listed as 4.8. In [11], the logP was found to be 1.75.
Regarding `Cc1ccc(-c2cc(C(F)(F)F)nn2-c2ccc(S(N)(=O)=O)cc2)cc1` [CELECOXIB], the inhibition in vivo at 20 mg/kg with Rattus norvegicus [2] stood at 89.1%; in the data set on Rattus norvegicus [4], 100%; in the data set on Rattus norvegicus [5], 45.3%; with Rattus norvegicus [7] it was 100%; in the data set with Rattus norvegicus [10] it was 68.4%.
`CN1C=CN(C2SC(C(Cl)(Cl)Cl)=CN2c2ccc(S(N)(=O)=O)cc2)C=C1` (stereo not given): the half-maximal inhibitory concentration (IC50) in [1] came out at 88.6 µM; in data set [9] it was 11.6 µM. In data set [6], this compound came in with a pKa of 7.76. For the same compound, the “Ratio IC50” value in data set [8] is 7.7. Besides, in [11], the logP was 3.13.
`CC1=CN(c2ccc(S(N)(=O)=O)cc2)C(C2C=CN(C)C=C2)O1` (stereo not given): the IC50 in [1] worked out at 95.2 µM; in data set [9] it was 17.4 µM. In data set [6], this compound showed a pKa of 7.09. The “Ratio IC50” value in data set [8] is 5.5. The same compound yielded a logP in data set [11] of 1.4.
As for `CN1C=CC(C2OC(C(F)(F)F)=CN2c2ccc(S(N)(=O)=O)cc2)C=C1` (stereo not given), the figures for the IC50 in data set [1] and in data set [9] were 50.2 µM and 0.053 µM, respectively. Further, the inhibition in vivo at 20 mg/kg came out at 87.5% with Rattus norvegicus [2]; 100% in the data set on Rattus norvegicus [4]; 44.6% in the data set on Rattus norvegicus [5]; 99.6% with Rattus norvegicus [7]; 64.9% in the data set with Rattus norvegicus [10]. Besides, the outcome in the data set with Rattus norvegicus [3] was Active. Further, the pKa in [6] was 7.33. Moreover, in data set [8], the “Ratio IC50” value is listed as 947.5. This compound also yielded a lipophilicity (logP) in data set [11] of 2.05.
On to `CN1C=CC(C2SC(C(F)(F)F)=CN2c2ccc(S(N)(=O)=O)cc2)C=C1` (stereo not given), for which the IC50 in [1] came to 80.5 µM; in data set [9] it was 8.08 µM. The pKa in [6] turned out to be 7.62. Also, in data set [8], the “Ratio IC50” value is listed as 10. This compound returned a lipophilicity (logP) in data set [11] of 2.77.
With `CN1C=CC(C2SC(C(Cl)(Cl)Cl)=CN2c2ccc(S(N)(=O)=O)cc2)C=C1` (stereo not given), the IC50 in data set [1] came out at 98.2 µM; in [9], 12.7 µM. This compound also registered a pKa in data set [6] of 8. Moreover, in [8], the “Ratio IC50” value stood at 7.7. In addition, the log partition coefficient (logP) in data set [11] was found to be 3.5.
The matching figures for `CN1C=CC(C2OC(C(Cl)(Cl)Cl)=CN2c2ccc(S(N)(=O)=O)cc2)C=C1` (stereo not given): 83.1 µM, 13.7 µM, 7.63, 6.1 and 2.78.
